In ChEMBL document CHEMBL5154792, “A New Amino Acid for Improving Permeability and Solubility in Macrocyclic Peptides through Side Chain-to-Backbone Hydrogen Bonding” (J Med Chem, 2022):
Values after ≈ are worked out from the molar mass of the structure shown.

Key:
[1] = Thermodynamic solubility of the compound at pH 7.4 after 24 hrs by UPLC-MS analysis; assay type: physicochemical; details: buffer, read-out: Therm_solubility
How it was run: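 10 mM DMSO stocks were dried down, redissolved in PBS pH 7.4 (maximum 2 mM), sonicated 1 h, then gently agitated ~24 h at 37 °C. Filtered through 0.7 µm glass fiber, diluted up to 40-fold in MeCN and quantified by UPLC-MS against standard curves (50 µM to 0.1 µM in DMSO).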

[2] = Apparent permeability of the compound after 15 hrs by UPLC-MS based PAMPA; assay type: ADME; details: for Papp: pampa, 15 h; for Papp at 15 h: PAMPA
How it was run: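 Donor: 2 µM peptide in PBS pH 7.4 with 5% DMSO final. Acceptor: 5% DMSO in PBS. Membrane of 1% (w/v) soybean lecithin in n-dodecane. Incubated ~15 h at room temperature (exact time recorded) in a humidified sealed chamber. Donor and acceptor wells quantified by UPLC-MS in quadruplicate. Papp derived from %T (acceptor vs theoretical equilibrium) using membrane area 240 mm2.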

Compound | solubility thermodynamic at 24 h [1] [µM] | Papp [2] | Papp at 15 h [2] [×10⁻⁶ cm/s]
CC(C)C[C@@H]1NC(=O)[C@@H](CC(C)C)NC(=O)[C@@H](CC(C)C)NC(=O)[C@@H](CC(C)C)NC(=O)[C@H]2CCCN2C(=O)[C@H](CC(C)C)NC1=O | 16 (≈ 10.6 µg/mL) | 8.1 10^-6 cm/s | –
CC(C)C[C@@H]1NC(=O)[C@@H](CCC(=O)N2CCCC2)NC(=O)[C@H](CC(C)C)NC(=O)[C@@H](CC(C)C)NC(=O)[C@H]2CCCN2C(=O)[C@H](CC(C)C)NC1=O | 580 (≈ 425 µg/mL) | – | 0.14
CC(C)C[C@@H]1NC(=O)[C@@H](CC(C)C)NC(=O)[C@H](CC(C)C)NC(=O)[C@@H](CC(=O)N(C)C)NC(=O)[C@H]2CCCN2C(=O)[C@H](CC(C)C)NC1=O | 1120 (≈ 775 µg/mL) | – | 0.28
CC(C)C[C@@H]1NC(=O)[C@@H](CC(C)C)NC(=O)[C@@H](CC(C)C)NC(=O)[C@@H](CC(C)C)NC(=O)[C@H]2CCCN2C(=O)[C@H](CCC(=O)N2CCCC2)NC1=O | 720 (≈ 527 µg/mL) | – | 0.66
CC(C)C[C@@H]1NC(=O)[C@@H](CC(C)C)NC(=O)[C@H](CC(C)C)NC(=O)[C@@H](CC(C)C)NC(=O)[C@H]2CCCN2C(=O)[C@H](CCC(=O)N2CCCC2)NC1=O | 600 (≈ 439 µg/mL) | – | 0.18
CC(C)C[C@@H]1NC(=O)[C@@H](CC(C)C)NC(=O)[C@@H](CC(C)C)NC(=O)[C@@H](CC(C)C)NC(=O)[C@@H](CC(C)C)NC(=O)[C@H]2CCCN2C1=O | 240 (≈ 159 µg/mL) | 5.3 10^-6 cm/s | –
CC(C)C[C@@H]1NC(=O)[C@@H](CC(C)C)NC(=O)[C@H](CC(C)C)NC(=O)[C@@H](CC(=O)N2CCCC2)NC(=O)[C@H]2CCCN2C(=O)[C@H](CC(C)C)NC1=O | 670 (≈ 481 µg/mL) | – | 0.56
COC(=O)CC[C@H]1NC(=O)[C@H]2CCCN2C(=O)[C@H](CC(C)C)NC(=O)[C@H](CC(C)C)NC(=O)[C@@H](CC(C)C)NC(=O)[C@H](CC(C)C)NC1=O | 710 (≈ 492 µg/mL) | – | 2
CC(C)C[C@@H]1NC(=O)[C@@H](CC(C)C)NC(=O)[C@H](CC(C)C)NC(=O)[C@@H](CC(C)C)NC(=O)[C@H]2CCCN2C(=O)[C@H](CC(C)C)NC1=O | 63 (≈ 41.8 µg/mL) | 8 10^-6 cm/s | –
CC(C)C[C@@H]1NC(=O)[C@@H](CC(C)C)NC(=O)[C@H](CC(C)C)NC(=O)[C@@H](CCC(=O)N(C)C)NC(=O)[C@H]2CCCN2C(=O)[C@H](CC(C)C)NC1=O | 1660 (≈ 1170 µg/mL) | – | 0.7
CC(C)C[C@H]1NC(=O)[C@H]2CCCN2C(=O)[C@H](CCC(=O)N2CCCC2)NC(=O)[C@@H](CC(C)C)NC(=O)[C@@H](CC(C)C)NC(=O)[C@@H](CC(C)C)NC1=O | 560 (≈ 410 µg/mL) | – | 1.5

Continued, values first:

solubility thermodynamic at 24 h [1] [µM] | Papp [2] | Papp at 15 h [2] [×10⁻⁶ cm/s] | Compound
550 (≈ 403 µg/mL) | – | 0.13 | CC(C)C[C@@H]1NC(=O)[C@@H](CCC(=O)N2CCCC2)NC(=O)[C@@H](CC(C)C)NC(=O)[C@@H](CC(C)C)NC(=O)[C@@H](CC(C)C)NC(=O)[C@H]2CCCN2C1=O
510 (≈ 373 µg/mL) | – | 0.32 | CC(C)C[C@@H]1NC(=O)[C@H](CCC(=O)N2CCCC2)NC(=O)[C@@H](CC(C)C)NC(=O)[C@@H](CC(C)C)NC(=O)[C@@H](CC(C)C)NC(=O)[C@H]2CCCN2C1=O
460 (≈ 337 µg/mL) | – | 1.3 | CC(C)C[C@@H]1NC(=O)[C@@H](CC(C)C)NC(=O)[C@@H](CCC(=O)N2CCCC2)NC(=O)[C@@H](CC(C)C)NC(=O)[C@@H](CC(C)C)NC(=O)[C@H]2CCCN2C1=O
580 (≈ 425 µg/mL) | – | 0.3 | CC(C)C[C@@H]1NC(=O)[C@@H](CCC(=O)N2CCCC2)NC(=O)[C@@H](CC(C)C)NC(=O)[C@@H](CC(C)C)NC(=O)[C@H]2CCCN2C(=O)[C@H](CC(C)C)NC1=O
450 (≈ 329 µg/mL) | – | 1.1 | CC(C)C[C@@H]1NC(=O)[C@@H](CC(C)C)NC(=O)[C@@H](CC(C)C)NC(=O)[C@@H](CCC(=O)N2CCCC2)NC(=O)[C@@H](CC(C)C)NC(=O)[C@H]2CCCN2C1=O
550 (≈ 403 µg/mL) | – | 0.66 | CC(C)C[C@@H]1NC(=O)[C@@H](CC(C)C)NC(=O)[C@@H](CCC(=O)N2CCCC2)NC(=O)[C@@H](CC(C)C)NC(=O)[C@H]2CCCN2C(=O)[C@H](CC(C)C)NC1=O
610 (≈ 447 µg/mL) | 0.56 10^-6 cm/s | – | CC(C)C[C@@H]1NC(=O)[C@@H](CC(C)C)NC(=O)[C@@H](CC(C)C)NC(=O)[C@@H](CC(C)C)NC(=O)[C@@H](CCC(=O)N2CCCC2)NC(=O)[C@H]2CCCN2C1=O
640 (≈ 468 µg/mL) | 1.7 10^-6 cm/s | – | CC(C)C[C@@H]1NC(=O)[C@@H](CC(C)C)NC(=O)[C@@H](CC(C)C)NC(=O)[C@@H](CCC(=O)N2CCCC2)NC(=O)[C@H]2CCCN2C(=O)[C@H](CC(C)C)NC1=O
140 (≈ 102 µg/mL) | – | 0.23 | CC(C)C[C@@H]1NC(=O)[C@@H](CC(C)C)NC(=O)[C@H](CCC(=O)N2CCCC2)NC(=O)[C@@H](CC(C)C)NC(=O)[C@H]2CCCN2C(=O)[C@H](CC(C)C)NC1=O
730 (≈ 534 µg/mL) | 1.5 10^-6 cm/s | – | CC(C)C[C@@H]1NC(=O)[C@@H](CC(C)C)NC(=O)[C@H](CC(C)C)NC(=O)[C@@H](CCC(=O)N2CCCC2)NC(=O)[C@H]2CCCN2C(=O)[C@H](CC(C)C)NC1=O
550 (≈ 403 µg/mL) | – | 0.28 | CC(C)C[C@@H]1NC(=O)[C@@H](CC(C)C)NC(=O)[C@H]2CCCN2C(=O)[C@H](CC(C)C)NC(=O)[C@H](CCC(=O)N2CCCC2)NC(=O)[C@@H](CC(C)C)NC1=O
